{"source": "ChEMBL document CHEMBL4325922", "about": "“Restoring Let-7 microRNA Biogenesis Using a Small-Molecule Inhibitor of the Protein-RNA Interaction” (ACS Med Chem Lett, 2018)", "test_system": "JAR", "assay": "Inhibition of sphere formation in human JAR cells at 10 uM after 24 hrs by bright-field microscopic analysis", "format": "functional, cell-based", "how_it_was_run": "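JAR cells are pretreated with compound for 24 h, then dissociated to single cells. Equal numbers of viable cells are grown for 12 days in sphere-forming media. The degree of sphere formation is assessed under a microscope.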", "note": "Activity calls are given as the source filed them. The calls are words filed in the database; no cut-off is given here.", "data": [{"smiles": "NC(=O)c1c(Nc2ccc(Cl)cc2Cl)[nH]c2c(Cl)ccc(Cl)c2c1=O", "values": [{"measurement": "inhibition", "result": "Active"}]}]}
